Data as given in ChEMBL document CHEMBL3865799, “Synthesis of a series of novel dihydroartemisinin monomers and dimers containing chalcone as a linker and their anticancer activity” (Eur J Med Chem, 2016).

Tests used:
[1] = Cytotoxicity against human PC3 cells assessed as cell growth inhibition at 30 uM after 48 hrs by MTT assay; format: functional; conditions: PC-3, 48 h, read-out: GI
Method in brief: (§1)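 Adherent lines at 70–75% confluence, grown at 37 °C in 5% CO2 with 10% FCS. Exposed 48 h to compound in DMSO (vehicle <0.2% v/v). MTT dye added 3 h before termination; formazan dissolved in DMSO, OD 570 nm with 620 nm reference. Growth inhibition expressed as % of untreated; IC50 taken from the dose series.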

[2] = Lipophilicity, log P of the compound; format: physicochemical; conditions: octanol/water
[3] = Cytotoxicity against human LS180 cells assessed as cell growth inhibition at 50 uM after 48 hrs by MTT assay; format: functional; conditions: LS180, 48 h, read-out: GI; method in brief: as §1
[4] = Cytotoxicity against human LS180 cells assessed as cell growth inhibition at 30 uM after 48 hrs by MTT assay; format: functional; conditions: LS180, 48 h, read-out: GI; method in brief: as §1
[5] = Cytotoxicity against human HL60 cells assessed as cell growth inhibition at 30 uM after 48 hrs by MTT assay; format: functional; conditions: HL-60, 48 h, read-out: GI
Method in brief: (§2)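 HL-60 suspension cells, 1.5 × 10^4 per well, grown at 37 °C in 5% CO2 with 10% FCS. Treated 48 h with compound in DMSO (vehicle <0.2% v/v). MTT added 3 h before the end. Formazan dissolved in DMSO and read at 570 nm (reference 620 nm). % growth inhibition computed against untreated cells; IC50 taken from the concentration series.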

[6] = Cytotoxicity against human MIAPaCa2 cells assessed as cell growth inhibition at 50 uM after 48 hrs by MTT assay; format: functional; conditions: MIA PaCa-2, 48 h, read-out: GI; method in brief: as §1
[7] = Aqueous solubility of the compound at pH 7; format: physicochemical
[8] = Cytotoxicity against human PC3 cells assessed as cell growth inhibition at 50 uM after 48 hrs by MTT assay; format: functional; conditions: PC-3, 48 h, read-out: GI; method in brief: as §1
[9] = Cytotoxicity against human HepG2 cells assessed as cell growth inhibition at 50 uM after 48 hrs by MTT assay; format: functional; conditions: HepG2, 48 h, read-out: GI; method in brief: as §1
[10] = Cytotoxicity against human MIAPaCa2 cells assessed as cell growth inhibition at 30 uM after 48 hrs by MTT assay; format: functional; conditions: MIA PaCa-2, 48 h, read-out: GI; method in brief: as §1
[11] = Cytotoxicity against human HepG2 cells assessed as cell growth inhibition at 30 uM after 48 hrs by MTT assay; format: functional; conditions: HepG2, 48 h, read-out: GI; method in brief: as §1
[12] = Cytotoxicity against human HL60 cells assessed as cell growth inhibition at 50 uM after 48 hrs by MTT assay; format: functional; conditions: HL-60, 48 h, read-out: GI; method in brief: as §2

Structure (SMILES)	inhibition of growth at 30 µM [1] [%]	logP [2]	inhibition of growth at 50 µM [3] [%]	inhibition of growth at 30 µM [4] [%]	inhibition of growth at 30 µM [5] [%]	inhibition of growth at 50 µM [6] [%]	solubility [7] [µg/mL]	inhibition of growth at 50 µM [8] [%]	inhibition of growth at 50 µM [9] [%]	inhibition of growth at 30 µM [10] [%]	inhibition of growth at 30 µM [11] [%]	inhibition of growth at 50 µM [12] [%]
COc1ccc(C(=O)/C=C/c2ccc(OCCO[C@H]3O[C@@H]4O[C@@]5(C)CC[C@H]6[C@H](C)CC[C@@H]([C@H]3C)[C@@]46OO5)cc2)cc1Cl	40.3	5.34 to 7.45	45.4	41.6	93.4	52.2	< 10	42.7	32.3	51.1	26.7	93.8
CCOc1cc(/C=C/C(=O)c2ccc(OCCO[C@H]3O[C@@H]4O[C@@]5(C)CC[C@H]6[C@H](C)CC[C@@H]([C@H]3C)[C@@]46OO5)cc2)ccc1O	55.1	5.34 to 7.45	36.3	27.4	80.8	49.8	< 10	58.9	28.2	49.4	25.5	84.1
C[C@H]1[C@@H](OCCOc2ccc(C(=O)/C=C/c3c[nH]c4ccccc34)cc2)O[C@@H]2O[C@@]3(C)CC[C@H]4[C@H](C)CC[C@@H]1[C@@]24OO3	38.6	5.34 to 7.45	44.1	41.9	89.1	49.4	< 10	39.6	25.9	49.1	21.2	91.8
COc1ccc(/C=C/C(=O)c2ccc(OCCO[C@H]3O[C@@H]4O[C@@]5(C)CC[C@H]6[C@H](C)CC[C@@H]([C@H]3C)[C@@]46OO5)cc2)c(OC)c1	38.2	5.34 to 7.45	29.6	27.5	83.5	41.7	< 10	46.9	25.1	24.8	18.2	85.7
C[C@H]1[C@@H](OCCOc2ccc(/C=C/C(=O)c3ccc(OCCO[C@H]4O[C@@H]5O[C@@]6(C)CC[C@H]7[C@H](C)CC[C@@H]([C@H]4C)[C@@]57OO6)cc3)cc2)O[C@@H]2O[C@@]3(C)CC[C@H]4[C@H](C)CC[C@@H]1[C@@]24OO3	44.2	5.34 to 7.45	49.5	45.8	85.6	49.1	< 10	47.6	47.8	45.1	40.9	87.9
C[C@H]1[C@@H](OCCOc2ccc(/C=C/C(=O)c3ccc(Cl)s3)cc2)O[C@@H]2O[C@@]3(C)CC[C@H]4[C@H](C)CC[C@@H]1[C@@]24OO3	37.4	5.34 to 7.45	41.6	39.5	91.9	59.7	< 10	39.9	25.2	53.2	21.1	92.1
COc1ccc(C(=O)/C=C/c2ccc(OCCO[C@H]3O[C@@H]4O[C@@]5(C)CC[C@H]6[C@H](C)CC[C@@H]([C@H]3C)[C@@]46OO5)cc2)c(OC)c1	47.4	5.34 to 7.45	74.1	63.3	89.3	46.8	< 10	49.8	28.9	44.1	27.3	89.5
C[C@H]1[C@@H](OCCOc2ccc(/C=C/C(=O)c3cc4ccccc4o3)cc2)O[C@@H]2O[C@@]3(C)CC[C@H]4[C@H](C)CC[C@@H]1[C@@]24OO3	42.5	5.34 to 7.45	43.6	37.6	84.6	62.3	< 10	48.5	32	52.4	29.9	88.7
C[C@H]1[C@@H](OCCOc2cccc(C(=O)/C=C/c3cn(CCO[C@H]4O[C@@H]5O[C@@]6(C)CC[C@H]7[C@H](C)CC[C@@H]([C@H]4C)[C@@]57OO6)c4ccccc34)c2)O[C@@H]2O[C@@]3(C)CC[C@H]4[C@H](C)CC[C@@H]1[C@@]24OO3	46.3	5.34 to 7.45	37.8	36.2	81.5	49.4	< 10	48.7	28.7	47.1	25.4	83.2
C[C@H]1[C@@H](OCCOc2ccc(/C=C/C(=O)c3ccc(Cl)cc3)cc2)O[C@@H]2O[C@@]3(C)CC[C@H]4[C@H](C)CC[C@@H]1[C@@]24OO3	38.7	5.34 to 7.45	45.6	42.1	89.4	62.8	< 10	41.8	25.1	54.4	19.7	93.2
C[C@H]1[C@@H](OCCOc2ccc(/C=C/C(=O)c3ccccc3Cl)cc2)O[C@@H]2O[C@@]3(C)CC[C@H]4[C@H](C)CC[C@@H]1[C@@]24OO3	52.4	5.34 to 7.45	57.5	56.7	91.8	61.1	< 10	56.1	25.2	55.1	23.8	92.9
COc1ccc(/C=C/C(=O)c2ccc(OCCO[C@H]3O[C@@H]4O[C@@]5(C)CC[C@H]6[C@H](C)CC[C@@H]([C@H]3C)[C@@]46OO5)cc2)c(OC)c1OC	53.3	5.34 to 7.45	58.5	50.8	78.7	43.1	< 10	54.2	30.1	36.2	28.1	82.9
C[C@@H]1CC[C@H]2[C@@H](C)C(=O)O[C@@H]3O[C@@]4(C)CC[C@@H]1[C@]32OO4 [ARTEMISININ]	16		18.5	13.4	14.4	18		17.6	14.4	13	10.5	19.8
C[C@H]1[C@@H](OCCOc2ccc(-c3cc(=O)c4ccc(OCCO[C@H]5O[C@H]6O[C@@]7(C)CC[C@H]8[C@H](C)CC[C@@H]([C@H]5C)[C@@]68OO7)cc4o3)cc2)O[C@H]2O[C@@]3(C)CC[C@H]4[C@H](C)CC[C@@H]1[C@@]24OO3	40.6	5.34 to 7.45	39.7	30.5	71.8	41.8	< 10	41.3	37.7	32.7	30.1 to 87.4	73.8
C[C@H]1[C@@H](OCCOc2ccc(/C=C/C(=O)c3cccc(O)c3)cc2)O[C@@H]2O[C@@]3(C)CC[C@H]4[C@H](C)CC[C@@H]1[C@@]24OO3	47.6	5.34 to 7.45	39.3	31.1	77.7	51.1	< 10	49.5	38.3	44.1	33.6	76.5
